Measurements published in ChEMBL document CHEMBL3351319, “Synthesis, biological evaluation and 3D-QSAR study of novel 4,5-dihydro-1H-pyrazole thiazole derivatives as BRAF(V⁶⁰⁰E) inhibitors” (Bioorg Med Chem, 2015).
pIC50: −log10 of the molar value.

Tested on: MCF7
Test: Antiproliferative activity against human MCF7 cells after 48 hrs by MTT assay
Type: functional, cell-based
Settings: MCF7, 48 h
Method in brief: (§1)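 Cells grown to log phase in RPMI 1640 with 10% FBS, seeded at 2 × 10^4 cells/mL and left 24 h at 37 °C, 5% CO2. Compounds added at pre-set concentrations, sorafenib as positive control, 48 h exposure. MTT (2.5 mg/mL in PBS) added for 4 h, then SDS-isobutanol-HCl extraction overnight at 37 °C. OD read at 570 nm. Three replicate wells per concentration, each assay run at least three times.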

Point of comparison: Brc1ccc(C2=NN(c3nc(-c4ccccc4)cs3)C(c3cccs3)C2)cc1 (stereo not drawn), pIC50 5.17. Against it:
- COc1ccc(-c2csc(N3N=C(c4ccc(C)cc4)CC3c3cccs3)n2)cc1 (stereo not drawn) — within 0.2 log units, 5.32
- CNC(=O)c1cc(Oc2ccc(NC(=O)Nc3ccc(Cl)c(C(F)(F)F)c3)cc2)ccn1 [SORAFENIB] — 1.55 log units higher, 6.72
- Fc1ccc(C2=NN(c3nc(-c4ccccc4)cs3)C(c3cccs3)C2)cc1 (stereo not drawn) — 0.46 log units higher, 5.63
- COc1ccc(-c2csc(N3N=C(c4ccc(F)cc4)CC3c3cccs3)n2)cc1 (stereo not drawn) — 0.32 log units lower, 4.85
- COc1ccc(C2=NN(c3nc(-c4ccc(Br)cc4)cs3)C(c3cccs3)C2)cc1 (stereo not drawn) — 0.50 log units lower, 4.67
- COc1ccc(-c2csc(N3N=C(c4ccc(Br)cc4)CC3c3cccs3)n2)cc1 (stereo not drawn) — 1.00 log units higher, 6.17
- Cc1ccc(C2=NN(c3nc(-c4ccc(Br)cc4)cs3)C(c3cccs3)C2)cc1 (stereo not drawn) — 0.53 log units higher, 5.70
- Cc1ccc(C2=NN(c3nc(-c4ccccc4)cs3)C(c3cccs3)C2)cc1 (stereo not drawn) — 0.44 log units lower, 4.73
- Brc1ccc(C2=NN(c3nc(-c4ccc(Br)cc4)cs3)C(c3cccs3)C2)cc1 (stereo not drawn) — 0.62 log units lower, 4.55
- Fc1ccc(C2=NN(c3nc(-c4ccc(C(F)(F)F)cc4)cs3)C(c3cccs3)C2)cc1 (stereo not drawn) — 0.71 log units higher, 5.88

Tested on: not listed separately
Test: Inhibition of full-length GST-tagged mouse BRAF V600E mutant using MEK1 as substrate preincubated for 1 hr
Settings: not given
Method in brief: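 Mouse full-length GST-tagged BRAF V600E (7.5 ng) pre-incubated 1 h at room temperature with compound in assay dilution buffer. Reaction started by adding 200 ng His-tagged full-length human MEK1, 200 µM ATP (0.8 µCi hot ATP) and 30 mM MgCl2, then run 25 min at room temperature. Quenched with LDS buffer and heated 5 min at 70 °C. Products separated on 4-12% gel, which was dried and read on a phosphor screen. No-enzyme and no-inhibitor controls included, triplicate.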

Point of comparison: Brc1ccc(C2=NN(c3nc(-c4ccccc4)cs3)C(c3cccs3)C2)cc1 (stereo not drawn), pIC50 5.66. Against it:
- COc1ccc(-c2csc(N3N=C(c4ccc(C)cc4)CC3c3cccs3)n2)cc1 (stereo not drawn) — 1.30 log units higher, 6.96
- CNC(=O)c1cc(Oc2ccc(NC(=O)Nc3ccc(Cl)c(C(F)(F)F)c3)cc2)ccn1 [SORAFENIB] — 1.86 log units higher, 7.52
- Fc1ccc(C2=NN(c3nc(-c4ccccc4)cs3)C(c3cccs3)C2)cc1 (stereo not drawn) — 0.51 log units higher, 6.17
- COc1ccc(-c2csc(N3N=C(c4ccc(F)cc4)CC3c3cccs3)n2)cc1 (stereo not drawn) — 0.37 log units lower, 5.29
- COc1ccc(C2=NN(c3nc(-c4ccc(Br)cc4)cs3)C(c3cccs3)C2)cc1 (stereo not drawn) — 0.26 log units lower, 5.40
- COc1ccc(-c2csc(N3N=C(c4ccc(Br)cc4)CC3c3cccs3)n2)cc1 (stereo not drawn) — 1.44 log units higher, 7.10
- Cc1ccc(C2=NN(c3nc(-c4ccc(Br)cc4)cs3)C(c3cccs3)C2)cc1 (stereo not drawn) — 0.59 log units higher, 6.25
- Cc1ccc(C2=NN(c3nc(-c4ccccc4)cs3)C(c3cccs3)C2)cc1 (stereo not drawn) — 0.25 log units lower, 5.41
- Brc1ccc(C2=NN(c3nc(-c4ccc(Br)cc4)cs3)C(c3cccs3)C2)cc1 (stereo not drawn) — 0.61 log units lower, 5.05
- Fc1ccc(C2=NN(c3nc(-c4ccc(C(F)(F)F)cc4)cs3)C(c3cccs3)C2)cc1 (stereo not drawn) — 0.34 log units higher, 6.00

Tested on: not listed separately
Test: Antiproliferative activity against human WM266.4 cells after 48 hrs by MTT assay
Type: functional, cell-based
Settings: WM 266-4, 48 h
Method in brief: as §1

Point of comparison: Cc1ccc(C2=NN(c3nc(-c4ccc(Br)cc4)cs3)C(c3cccs3)C2)cc1 (stereo not drawn), pIC50 4.74. Against it:
- COc1ccc(-c2csc(N3N=C(c4ccc(C)cc4)CC3c3cccs3)n2)cc1 (stereo not drawn) — 0.68 log units higher, 5.42
- Brc1ccc(C2=NN(c3nc(-c4ccccc4)cs3)C(c3cccs3)C2)cc1 (stereo not drawn) — 0.99 log units higher, 5.73
- CNC(=O)c1cc(Oc2ccc(NC(=O)Nc3ccc(Cl)c(C(F)(F)F)c3)cc2)ccn1 [SORAFENIB] — 2.48 log units higher, 7.22
- Fc1ccc(C2=NN(c3nc(-c4ccccc4)cs3)C(c3cccs3)C2)cc1 (stereo not drawn) — 2.03 log units higher, 6.77
- COc1ccc(-c2csc(N3N=C(c4ccc(F)cc4)CC3c3cccs3)n2)cc1 (stereo not drawn) — 0.61 log units higher, 5.35
- COc1ccc(C2=NN(c3nc(-c4ccc(Br)cc4)cs3)C(c3cccs3)C2)cc1 (stereo not drawn) — 0.49 log units higher, 5.23
- COc1ccc(-c2csc(N3N=C(c4ccc(Br)cc4)CC3c3cccs3)n2)cc1 (stereo not drawn) — 0.96 log units higher, 5.70
- Cc1ccc(C2=NN(c3nc(-c4ccccc4)cs3)C(c3cccs3)C2)cc1 (stereo not drawn) — 0.38 log units higher, 5.12
- Brc1ccc(C2=NN(c3nc(-c4ccc(Br)cc4)cs3)C(c3cccs3)C2)cc1 (stereo not drawn) — within 0.2 log units, 4.89
- Fc1ccc(C2=NN(c3nc(-c4ccc(C(F)(F)F)cc4)cs3)C(c3cccs3)C2)cc1 (stereo not drawn) — 0.55 log units higher, 5.29
